Results taken from ChEMBL document CHEMBL2062483, “Design of Bcl-2 and Bcl-xL inhibitors with subnanomolar binding affinities based upon a new scaffold” (J Med Chem, 2012).
Calls of active or inactive are those of the source. The calls are words filed in the database; no cut-off is given here.

Legend:
Bcl-2-like protein 1 = Bcl-2-like protein 1 (Homo sapiens, UniProt Q07817); test: Binding affinity to N-terminus 8X His-tagged human Bcl-xL expressed in Escherichia coli BL21 (DE3) cells after 2 hrs by fluorescence polarization assay
Sequence of Bcl-2-like protein 1 (Q07817 whole entry): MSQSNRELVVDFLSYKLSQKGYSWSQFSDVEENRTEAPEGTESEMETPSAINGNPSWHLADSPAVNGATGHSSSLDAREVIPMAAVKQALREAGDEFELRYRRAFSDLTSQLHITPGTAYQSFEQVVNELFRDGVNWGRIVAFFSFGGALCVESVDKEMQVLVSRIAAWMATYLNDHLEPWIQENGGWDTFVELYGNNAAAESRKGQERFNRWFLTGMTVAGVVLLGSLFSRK
Procedure, shortened: (§1)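 Competitive FP binding: serially diluted inhibitor in DMSO added to preincubated protein/fluorescent probe complex, 2 h at room temperature with gentle shaking. Final protein/probe: Bcl-2 1.5 nM/1 nM; Bcl-xL 10 nM/2 nM; Mcl-1 20 nM/2 nM. IC50 from nonlinear regression; Ki calculated from IC50, probe Kd and protein/probe concentrations.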

[1] = target: Induced myeloid leukemia cell differentiation protein Mcl-1 (Homo sapiens, UniProt Q07820); test: Binding affinity to N-terminus 8X His-tagged human Mcl1 expressed in Escherichia coli BL21 (DE3) cells after 2 hrs by fluorescence polarization assay; procedure, shortened: as §1
Sequence of Induced myeloid leukemia cell differentiation protein Mcl-1 (Q07820 whole entry): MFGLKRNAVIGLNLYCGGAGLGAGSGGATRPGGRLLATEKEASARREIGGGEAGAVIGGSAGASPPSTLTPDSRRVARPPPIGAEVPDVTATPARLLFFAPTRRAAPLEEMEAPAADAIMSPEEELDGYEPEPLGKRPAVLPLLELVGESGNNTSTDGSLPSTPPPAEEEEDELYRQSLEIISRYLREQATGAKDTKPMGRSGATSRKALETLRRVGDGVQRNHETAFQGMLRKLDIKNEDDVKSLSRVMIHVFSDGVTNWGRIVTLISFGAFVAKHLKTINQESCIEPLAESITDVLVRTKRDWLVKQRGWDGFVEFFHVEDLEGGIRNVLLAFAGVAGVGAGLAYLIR

NCI-H146 [2] = test: Cytotoxicity against human NCI-H146 cells assessed as cell death after 24 hrs by trypan blue assay; assay type: functional, cell-based
Procedure, shortened: (§2)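 H146 cells exposed to compound for 24 h, then harvested and stained with trypan blue. Cells staining blue or looking morphologically unhealthy were scored dead; at least 100 cells counted per sample.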

NCI-H146 [3] = test: Cytotoxicity against human NCI-H146 cells assessed as cell death at 30 to 100 nM after 24 hrs by trypan blue assay; assay type: functional, cell-based; procedure, shortened: as §2
[4] = Cytotoxicity against human NCI-H146 cells assessed as cell death at 300 nM after 24 hrs by trypan blue assay; assay type: functional
Procedure, shortened: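 H146 human small cell lung cancer line, grown in RPMI-1640 with 10% FBS, exposed to compound for 24 h. Cells then harvested and stained with trypan blue. Blue-stained or morphologically unhealthy cells counted as dead, with at least 100 cells scored per sample.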

NCI-H146 [5] = test: Induction of apoptosis in human NCI-H146 cells assessed as PARP cleavage at 100 nM after 24 hrs by Western blot analysis; assay type: functional, cell-based
Procedure, shortened: (§3)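 H146 cells treated 24 h, lysed on ice 20 min in RIPA buffer (1% NP40, 0.5% Na-deoxycholate, 0.1% SDS in PBS) with 1 μmol/L PMSF and protease inhibitors. Lysates cleared, protein quantified, run on 4–20% SDS-PAGE, blotted to PVDF, blocked in 5% milk. Rabbit anti-PARP and anti-caspase-3, GAPDH loading control; HRP secondary with chemiluminescent detection.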

NCI-H146 [6] = test: Induction of apoptosis in human NCI-H146 cells assessed as caspase 3 cleavage at 100 nM after 24 hrs by Western blot analysis; assay type: functional, cell-based; procedure, shortened: as §3
[7] = target: Apoptosis regulator Bcl-2 (Homo sapiens, UniProt P10415); test: Binding affinity to N-terminus 6X His-tagged human Bcl2 expressed in Escherichia coli BL21 (DE3) cells after 2 hrs by fluorescence polarization assay; procedure, shortened: as §1
Sequence of Apoptosis regulator Bcl-2 (P10415 whole entry): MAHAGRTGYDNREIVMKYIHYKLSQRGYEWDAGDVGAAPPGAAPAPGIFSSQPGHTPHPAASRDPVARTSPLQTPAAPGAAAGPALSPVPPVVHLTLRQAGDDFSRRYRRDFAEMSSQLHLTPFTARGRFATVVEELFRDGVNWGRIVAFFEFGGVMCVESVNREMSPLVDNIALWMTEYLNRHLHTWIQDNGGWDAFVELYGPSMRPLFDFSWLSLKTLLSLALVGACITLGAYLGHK

[8] = Growth inhibition of human NCI-H146 cells after 4 days by WST8 assay; assay type: functional, cell-based; conditions: NCI-H146, 96 h
NCI-H1417 = test: Growth inhibition of human NCI-H1417 cells after 4 days by WST8 assay; assay type: functional, cell-based; conditions: NCI-H1417, 96 h

Row | Structure (SMILES) | IC50 (Bcl-2-like protein 1) [nM] | Ki (Bcl-2-like protein 1) [nM] | IC50 [1] [nM] | Activity (NCI-H146 [2]) | Activity (NCI-H146 [3]) | Activity [4] [%] | Activity (NCI-H146 [5]) | Activity (NCI-H146 [6]) | IC50 [7] [nM] | Ki [7] [nM] | IC50 [8] [nM] | IC50 (NCI-H1417) [nM]
1 | CCc1c(-c2ccc(Cl)cc2)c(-c2cccc(N3CCN(c4ccc(NS(=O)(=O)c5ccc(N[C@H](CCN(C)C)CSc6ccccc6)c([N+](=O)[O-])c5)cc4)CC3)c2)c(C(=O)O)n1C | 7.5 | < 1 | > 2000 | Dose-dependent effect | Active | >70 | Active | Active |  |  |  | 
2 | CCOC(=O)c1c(-c2cccc(N3CCN(c4ccc(NS(=O)(=O)c5ccc(N[C@H](CCN(C)C)CSc6ccccc6)c([N+](=O)[O-])c5)cc4)CC3)c2)c(-c2ccc(Cl)cc2)cn1C | 12.6 | 1.7 | > 2000 |  |  |  |  |  | 45.8 | 11.6 | 4900 | 7300
3 | CN(C)CC[C@H](CSc1ccccc1)Nc1ccc(S(=O)(=O)Nc2ccc(N3CCNCC3)cc2)cc1[N+](=O)[O-] |  |  | > 100000 |  |  |  |  |  |  |  | > 10000 | > 10000
4 | CN(C)CC[C@H](CSc1ccccc1)Nc1ccc(S(=O)(=O)Nc2ccc(N3CCN(c4ccc(-c5c(-c6ccc(Cl)cc6)cn(CC[C@H](O)CO)c5C(=O)NCCCN5CCN(C)CC5)cc4)CC3)cc2)cc1[N+](=O)[O-] | 7.6 | < 1 | > 10000 |  |  |  |  |  | 33.9 | 8.5 | 2500 | 3300
5 | CN(C)CC[C@H](CSc1ccccc1)Nc1ccc(S(=O)(=O)NC(=O)c2ccc(N3CCN(Cc4ccccc4-c4ccc(Cl)cc4)CC3)cc2)cc1[N+](=O)[O-] [ABT 737] |  |  |  |  |  |  |  |  |  |  | 97 | 130
6 | CN(C)CC[C@H](CSc1ccccc1)Nc1ccc(S(=O)(=O)Nc2ccc(N3CCN(c4cccc(-c5c(-c6ccc(Cl)cc6)cn(CC[C@H](O)CO)c5C(=O)NCCCN5CCN(C)CC5)c4)CC3)cc2)cc1[N+](=O)[O-] | 6.2 | < 1 | > 10000 |  |  |  |  |  | 1.3 | < 0.6 | 2000 | 1800
7 | CNC(=O)c1c(-c2cccc(N3CCN(c4ccc(NS(=O)(=O)c5ccc(N[C@H](CCN(C)C)CSc6ccccc6)c([N+](=O)[O-])c5)cc4)CC3)c2)c(-c2ccc(Cl)cc2)cn1C | 6.3 | < 1 | > 2000 |  |  |  |  |  | 5.3 | 1.2 | 400 | 650
8 | CN(C)CC[C@H](CSc1ccccc1)Nc1ccc(S(=O)(=O)NC(=O)c2ccc(C#Cc3cccc(-c4c(-c5ccc(Cl)cc5)cn(CC[C@H](O)CO)c4C(=O)NCCCN4CCN(C)CC4)c3)cc2)cc1[N+](=O)[O-] | 5.7 | < 1 | > 10000 |  |  |  |  |  | 1.9 |  | > 10000 | > 10000
9 | CN(C)CC[C@H](CSc1ccccc1)Nc1ccc(S(=O)(=O)Nc2ccccc2)cc1[N+](=O)[O-] | 547000 | 166000 | > 100000 |  |  |  |  |  | > 100000 |  | > 10000 | > 10000
10 | CN(C)CC[C@H](CSc1ccccc1)Nc1ccc(S(=O)(=O)NC(=O)c2ccc(N3CCN(c4cccc(-c5c(-c6ccc(Cl)cc6)cn(CC[C@H](O)CO)c5C(=O)NCCCN5CCN(C)CC5)c4)CC3)cc2)cc1[N+](=O)[O-] | 6.1 | < 1 | > 10000 |  |  |  |  |  | 8.7 | 2 | > 10000 | > 10000
11 | CN(C)CC[C@H](CSc1ccccc1)Nc1ccc(S(=O)(=O)Nc2ccc(N3CCN(c4cccc(-c5c(-c6ccc(Cl)cc6)cn(C)c5C(=O)NCCCN5CCN(C)CC5)c4)CC3)cc2)cc1[N+](=O)[O-] | 4.9 | < 1 | > 10000 |  |  |  |  |  | 0.6 | < 0.6 | 430 | 650
12 | CN(C)CC[C@H](CSc1ccccc1)Nc1ccc(S(=O)(=O)Nc2ccc(NCCNc3cccc(-c4c(-c5ccc(Cl)cc5)cn(CC[C@H](O)CO)c4C(=O)NCCCN4CCN(C)CC4)c3)cc2)cc1[N+](=O)[O-] | 44.1 | 11.3 | > 10000 |  |  |  |  |  | 60.6 | 15.4 | > 10000 | > 10000
13 | CN(C)CC[C@H](CSc1ccccc1)Nc1ccc(S(=O)(=O)Nc2ccc(-c3cn(-c4cccc(-c5c(-c6ccc(Cl)cc6)cn(CC[C@H](O)CO)c5C(=O)NCCCN5CCN(C)CC5)c4)nn3)cc2)cc1[N+](=O)[O-] | 4.8 | < 1 | > 10000 |  |  |  |  |  | 1.4 | < 0.6 | > 10000 | > 10000
14 | CN(C)CC[C@H](CSc1ccccc1)Nc1ccc(S(N)(=O)=O)cc1[N+](=O)[O-] | 238000 | 75000 | > 100000 |  |  |  |  |  | > 100000 |  | > 10000 | > 10000
15 | CN(C)CC[C@H](CSc1ccccc1)Nc1ccc(S(=O)(=O)Nc2ccc(N3CCN(Cc4ccccc4-c4ccc(Cl)cc4)CC3)cc2)cc1[N+](=O)[O-] | 88.3 | 24.7 | > 10000 |  |  |  |  |  | 85.3 | 21.8 | > 10000 | > 10000
16 | CN(C)CC[C@H](CSc1ccccc1)Nc1ccc(S(=O)(=O)Nc2ccc(N3CCN(c4cccc(-c5cn(C)cc5-c5ccc(Cl)cc5)c4)CC3)cc2)cc1[N+](=O)[O-] | 34.4 | 8.3 | > 2000 |  |  |  |  |  | 82.6 | 21.1 | > 10000 | > 10000
17 | CN1CCN(CCCNC(=O)c2c(-c3ccccc3)c(-c3ccc(Cl)cc3)cn2CC[C@H](O)CO)CC1 | 453000 |  | > 100000 |  |  |  |  |  | 213000 | 78000 | > 10000 | > 10000
18 | CN(C)CC[C@H](CSc1ccccc1)Nc1ccc(S(=O)(=O)Nc2ccc(N3CCN(c4cccc(-c5c(-c6ccc(Cl)cc6)cn(C)c5C(=O)O)c4)CC3)cc2)cc1[N+](=O)[O-] | 3.6 | < 1 | > 2000 | Dose-dependent effect |  |  | Active | Active | 1.7 | < 0.6 | 340 | 552
19 | CN(C)CC[C@H](CSc1ccccc1)Nc1ccc(S(=O)(=O)Nc2ccc(C#Cc3cccc(-c4c(-c5ccc(Cl)cc5)cn(CC[C@H](O)CO)c4C(=O)NCCCN4CCN(C)CC4)c3)cc2)cc1[N+](=O)[O-] | 12.6 | 1.7 | > 10000 |  |  |  |  |  | 6.6 | 1.5 | > 10000 | > 10000
